Here are results for 37 sequences from the array DNA melting data of Ke et al. (doi:10.1101/2024.01.08.574731).

The nature of series [1]: folding enthalpy; higher = less favourable; fluorescence melt of hairpins on a sequencing array, two-state fit. The note with it: sodium 0.088 M. The method in brief: (§1)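 Cy3 fluorescence of library hairpins on a sequenced MiSeq flow cell, with annealed Cy3 and quencher oligos, was imaged in 50 mM Na-HEPES pH 8.0, 25 mM NaCl in 2.5 °C steps up to 60 °C. Signals were normalised to pre-quench Cy3 and to control variants. Melting temperature and folding enthalpy came from bootstrapped two-state fits, inverse-variance combined over four replicates. Fitted temperatures were raised by 9.35 °C to match UV melts.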

Series [2] is described as follows: melting temperature; fluorescence melt of hairpins on a sequencing array, two-state fit, raised by 9.35 °C to match UV melts. The following applies: sodium 0.088 M. An outline of the steps:
as §1

As for GTCACCGAAAGGTGGGAC ((((((....)))..))), the folding enthalpy in series [1] is -9.56 kcal/mol. In addition, the Tm in series [2] was 39 °C.

As to GTCACCGAAAGGTGTGAC ((((((....)))..))), the folding enthalpy in series [1] was -11.6 kcal/mol. Also, the Tm in series [2] was 42.4 °C.

Regarding GTCACCGAAAGGTTTGAC ((((((....)))..))), the folding enthalpy in series [1] is -15.6 kcal/mol. In addition, the Tm in series [2] amounted to 37.4 °C.

Consider GTCACCGGAAACAGTGAC (((((.(....).))))), for which the folding enthalpy in series [1] is -32.4 kcal/mol. In series [2], the Tm amounted to 44.9 °C.

On to GTCACGCGAAAGCGAGAC (((.(((....))).))), for which the folding enthalpy in series [1] is -17.5 kcal/mol. For the same sequence, in series [2], the Tm amounted to 60.1 °C.

GTCACGGGAAACCATGAC ((((.((....)).)))): in series [1], the folding enthalpy was -29.9 kcal/mol. The Tm in series [2] was found to be 41.7 °C.

As to GTCACGGGAAACCGTGAC (((((((....))))))), the folding enthalpy in series [1] was -35.5 kcal/mol. In addition, the Tm in series [2] was determined as 68.9 °C.

As for GTCACGGGAAACCGTGGC (.(((((....))))).), the folding enthalpy in series [1] is -19 kcal/mol. For the same sequence, the Tm in series [2] worked out at 62.7 °C.

Take GTCACGGGAAACTGTGAC (((((.(....).))))): the folding enthalpy in series [1] is -40.1 kcal/mol. For the same sequence, the Tm in series [2] is 54.6 °C.

Consider GTCACTACGAAAGTAGAC (((..(((....)))))), for which the folding enthalpy in series [1] was -10.2 kcal/mol. Also, the Tm in series [2] amounted to 28.3 °C.

Regarding GTCACTGGAAACAGTGAC (((((((....))))))), the folding enthalpy in series [1] is -46.7 kcal/mol. In addition, the Tm in series [2] was 63 °C.

GTCAGACGAAAGTCGAC (((.(((....)))))): the folding enthalpy in series [1] is -31.5 kcal/mol. In addition, in series [2], the Tm came out at 51.9 °C.

With GTCAGACGAAAGTCGGAC (((.(((....))).))), the folding enthalpy in series [1] is -35.5 kcal/mol. In addition, the Tm in series [2] was 63.1 °C.

For the sequence GTCAGAGGAAACTCTGGC (.(((((....))))).), the folding enthalpy in series [1] is -30.4 kcal/mol. The Tm in series [2] stood at 50.3 °C.

Regarding GTCAGAGGAAACTTTGAC ((((.((....)).)))), the folding enthalpy in series [1] is -32.4 kcal/mol. In addition, the Tm in series [2] was 37.8 °C.

In the case of GTCAGCCGAAAGGCAGAC (((.(((....))).))), in series [1], the folding enthalpy is -24.4 kcal/mol. For the same sequence, the Tm in series [2] was 61.9 °C.

For GTCAGCGAAAGCTAAGAC ((((((....)))..))), in series [1], the folding enthalpy was -16.7 kcal/mol. In series [2], the Tm stood at 41.5 °C.

Regarding GTCAGCGAAAGCTATGAC ((((((....)))..))), the folding enthalpy in series [1] was -20.6 kcal/mol. In addition, the Tm in series [2] came to 44.2 °C.

Consider GTCAGCGAAAGCTCAGAC ((((((....)))..))), for which, in series [1], the folding enthalpy was -15.8 kcal/mol. Moreover, in series [2], the Tm amounted to 34.5 °C.

GTCAGCGGAAACACTGAC (((((.(....).))))): the folding enthalpy in series [1] is -40.7 kcal/mol. In addition, the Tm in series [2] stood at 47.2 °C.

With GTCAGCGGAAACGCTAAC ((.((((....)))).)), in series [1], the folding enthalpy is -15.2 kcal/mol. For the same sequence, the Tm in series [2] came to 37.4 °C.

With GTCAGCGGAAACGTTGAC ((((.((....)).)))), in series [1], the folding enthalpy was -43.5 kcal/mol. Besides, in series [2], the Tm came to 52.9 °C.

GTCAGCTCGAAAGAGGAC (((..(((....)))))): the folding enthalpy in series [1] is -17.7 kcal/mol. Besides, the Tm in series [2] worked out at 33.4 °C.

Take GTCAGGGCGAAAGCCGAC (((..(((....)))))): the folding enthalpy in series [1] was -14.7 kcal/mol. For the same sequence, the Tm in series [2] was 48.7 °C.

As to GTCAGGGGAAACTCTGAC (((((.(....).))))), the folding enthalpy in series [1] was -33.4 kcal/mol. Further, the Tm in series [2] amounted to 48.9 °C.

As to GTCAGTCGAAAGACCGAC (((.(((....))).))), the folding enthalpy in series [1] was -22.1 kcal/mol. Besides, in series [2], the Tm amounted to 47.4 °C.

In the case of GTCAGTGCGAAAGCAGAC (((..(((....)))))), the folding enthalpy in series [1] was -14.4 kcal/mol. For the same sequence, the Tm in series [2] turned out to be 39.6 °C.

On to GTCAGTGGAAACGTTGAC ((((..(....)..)))), for which the folding enthalpy in series [1] was -21.1 kcal/mol. Also, in series [2], the Tm was 34.9 °C.

Regarding GTCATAGGAAACTACGAC (((.(((....))).))), the folding enthalpy in series [1] was -16.5 kcal/mol. Moreover, the Tm in series [2] is 30.8 °C.

Regarding GTCATAGGAAACTATGAC (((((((....))))))), in series [1], the folding enthalpy was -39.3 kcal/mol. For the same sequence, in series [2], the Tm was 55.9 °C.

Turning to GTCATAGGAAACTGTGAC ((((.((....)).)))), in series [1], the folding enthalpy was -32.1 kcal/mol. The Tm in series [2] is 46.4 °C.

Regarding GTCATCGAAAGATCAGAC ((((((....)))..))), in series [1], the folding enthalpy is -16.7 kcal/mol. Also, the Tm in series [2] amounted to 26.5 °C.

As to GTCATCGAAAGATGAGAC ((((((....)))..))), the folding enthalpy in series [1] was -13.7 kcal/mol. Besides, the Tm in series [2] was 40.7 °C.

Turning to GTCATCGAAAGATGTGAC ((((((....)))..))), the folding enthalpy in series [1] was -13.4 kcal/mol. Moreover, in series [2], the Tm is 35.7 °C.

With GTCATCGAAAGATTTGAC ((((((....)))..))), the folding enthalpy in series [1] is -13.2 kcal/mol. Moreover, the Tm in series [2] stood at 29.4 °C.

With GTCATCTCGAAAGAGGAC (((..(((....)))))), the folding enthalpy in series [1] is -20.9 kcal/mol. Also, the Tm in series [2] amounted to 39.4 °C.

For GTCATGCGAAAGCACGAC (((.(((....))).))), in series [1], the folding enthalpy is -27.5 kcal/mol. Also, the Tm in series [2] came out at 52.3 °C.
